In ChEMBL document CHEMBL4145543, “Synthesis and pharmacological evaluation of 6,7-dimethoxy-1,2,3,4-tetrahydroisoquinoline derivatives as sigma-2 receptor ligands” (Eur J Med Chem, 2018):

Key:
[1] = test system: KYSE-140; test: Cytotoxicity against human KYSE-140 cells after 48 hrs by CCK8 assay; format: functional, cell-based; conditions: KYSE-140, 48 h
How it was run: (§1)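 Exponentially growing Huh7 or KYSE-140 cells seeded at 4,000 cells/well, adhered overnight, then exposed to 6 concentrations for 48 h; DMSO vehicle control. CCK-8 added, 2 h at 37 °C in dark, absorbance at 450 nm. Viability as percent of control OD; IC50 by curve fitting, at least three experiments.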

[2] = molecular target: Sigma non-opioid intracellular receptor 1 (Cavia porcellus, UniProt Q60492); test: Displacement of [3H]-(+)-pentazocine from sigma-1 receptor in guinea pig brain membranes after 120 mins by microbeta scintillation counting method; format: cell membranes, Membrane
How it was run: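 Guinea pig brain membranes (frozen brains minus cerebellum; 300 µg) incubated with 6 nM [3H]-(+)-pentazocine stock (~42 Ci/mmol), 50 mM Tris-HCl pH 8.0, 25 °C, 120 min. Compounds from ethanol, 0.1-1000 nM, 10 points. Ice-cold 10 mM Tris stop, GF/B filtration, scintillation counting. Nonspecific defined with (+)-pentazocine or haloperidol (10 µM).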

[3] = molecular target: Sigma non-opioid intracellular receptor 1 (Cavia porcellus) (UniProt Q60492); test: Displacement of [3H]-(+)-pentazocine from sigma-1 receptor in guinea pig brain membranes at 1 uM after 120 mins by microbeta scintillation counting method relative to control; format: cell membranes; conditions: Membrane
How it was run: (§2)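 Single-point screen at 1 µM for displacement of [3H](+)-pentazocine (sigma-1, guinea pig brain membranes) or [3H]-DTG (sigma-2, rat liver membranes, with 100 nM (+)-pentazocine); 25 °C, pH 8.0 Tris buffer. Hits were defined as >50% displacement.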

[4] = Selectivity ratio of Ki for sigma-1 receptor in guinea pig brain membranes to Ki for sigma-2 receptor in Sprague-Dawley rat liver membranes; format: cell membranes
[5] = molecular target: T1, Sigma intracellular receptor 2 (Rattus norvegicus) (UniProt Q5U3Y7); test: Displacement of [3H]DTG from sigma-2 receptor in Sprague-Dawley rat liver membranes at 1 uM after 120 mins in presence of (+)-pentazocine by microbeta scintillation counting method relative to control; format: cell membranes; conditions: Membrane; how it was run: as §2
T1 sequence (whole entry): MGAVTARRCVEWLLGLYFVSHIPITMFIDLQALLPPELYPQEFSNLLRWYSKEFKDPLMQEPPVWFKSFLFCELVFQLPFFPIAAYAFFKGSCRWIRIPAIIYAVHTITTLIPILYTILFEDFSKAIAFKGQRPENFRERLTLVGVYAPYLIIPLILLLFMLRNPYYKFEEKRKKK

[6] = molecular target: T2, Sigma intracellular receptor 2 (Rattus norvegicus, UniProt Q5U3Y7); test: Displacement of [3H]DTG from sigma-2 receptor in Sprague-Dawley rat liver membranes after 120 mins in presence of (+)-pentazocine by microbeta scintillation counting method; format: cell membranes, Membrane
T2 sequence (Q5U3Y7 whole entry): T1 sequence (whole entry)

[7] = test system: Huh-7; test: Cytotoxicity against human HuH7 cells after 48 hrs by CCK8 assay; format: functional, cell-based; conditions: Huh-7, 48 h; how it was run: as §1
[8] = molecular target: Sigma non-opioid intracellular receptor 1 (Homo sapiens, UniProt Q99720); test: Binding affinity to sigma-1 receptor (unknown origin)
[9] = molecular target: Sigma intracellular receptor 2 (Homo sapiens, UniProt Q5BJF2); test: Binding affinity to sigma-2 receptor (unknown origin)
Sigma intracellular receptor 2 (Homo sapiens, UniProt Q5BJF2), sequence (Q5BJF2 whole entry): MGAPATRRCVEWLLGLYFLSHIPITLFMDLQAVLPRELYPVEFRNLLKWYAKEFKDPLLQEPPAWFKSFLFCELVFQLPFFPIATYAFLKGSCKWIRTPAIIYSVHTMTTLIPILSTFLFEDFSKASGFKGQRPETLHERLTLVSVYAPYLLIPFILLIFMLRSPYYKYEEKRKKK

Sigma non-opioid intracellular receptor 1 (Cavia porcellus, UniProt Q60492), sequence (Q60492 whole entry): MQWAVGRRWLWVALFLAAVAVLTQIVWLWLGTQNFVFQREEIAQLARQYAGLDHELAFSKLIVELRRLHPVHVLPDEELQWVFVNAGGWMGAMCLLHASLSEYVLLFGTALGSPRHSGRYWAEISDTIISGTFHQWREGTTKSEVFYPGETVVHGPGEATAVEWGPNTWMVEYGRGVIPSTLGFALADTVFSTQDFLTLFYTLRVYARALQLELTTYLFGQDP
Sigma non-opioid intracellular receptor 1 (Cavia porcellus), sequence (Q60492 whole entry): as above
Sigma non-opioid intracellular receptor 1 (Homo sapiens, UniProt Q99720), sequence (Q99720 whole entry): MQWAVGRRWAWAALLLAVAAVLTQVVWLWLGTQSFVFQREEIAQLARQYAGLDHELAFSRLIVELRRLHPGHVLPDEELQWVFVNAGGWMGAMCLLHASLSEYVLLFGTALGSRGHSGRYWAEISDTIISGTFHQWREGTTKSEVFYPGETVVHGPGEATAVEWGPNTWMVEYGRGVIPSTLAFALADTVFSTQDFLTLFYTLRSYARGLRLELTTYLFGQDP

Row | Compound | Ki [2] [nM] | inhibition [3] [%] | Ratio Ki [4] | inhibition [5] [%] | Ki [6] [nM] | IC50 [1] [nM] | IC50 [7] [nM] | Ki [8] [nM] | Ki [9] [nM]
1 | COc1ccc(C(=O)CN2CCc3cc(OC)c(OC)cc3C2)c(OC)c1 | > 1000 | > 50 | > 18 | > 50 | 53.8 | > 100 | > 100 | – | –
2 | COc1cc2c(cc1OC)CN(CCC(=O)c1c(C)c(OC)c(OC)c(OC)c1O)CC2 | > 1000 | > 50 | – | > 50 | > 1000 | 93700 | 81600 | – | –
3 | COc1cc2c(cc1OC)CN(CCCn1cnc3cc(Cl)c([N+](=O)[O-])cc3c1=O)CC2 | > 1000 | > 50 | – | > 50 | > 1000 | > 100 | > 100 | – | –
4 | COc1cc2c(cc1OC)CN(CCCCn1cnc3cc(OC)c(OC)cc3c1=O)CC2 | > 1000 | > 50 | > 22.8 | > 50 | 43.8 | > 100 | > 100 | – | –
5 | CCn1c(=O)n(C(=O)NC2C[C@@H]3CC[C@@H](C2)N3C)c2ccccc21 (stereo partly drawn) | – | – | – | – | – | – | – | 6300 | 32
6 | COc1ccc(C)cc1NC(=O)OC1C[C@H]2CCC[C@H](C1)N2CCCCCCN (stereo partly drawn) | – | – | – | – | – | – | – | 1420 | 5.19
7 | COc1ccc(C(O)CCCCN2CCc3cc(OC)c(OC)cc3C2)c(OC)c1 (stereo not drawn) | > 1000 | > 50 | > 161 | > 50 | 6.2 | – | – | – | –

Continued, in another order:

Row | Ki [2] [nM] | inhibition [3] [%] | Ratio Ki [4] | inhibition [5] [%] | Ki [6] [nM] | Compound | IC50 [1] [nM] | IC50 [7] [nM] | Ki [8] [nM] | Ki [9] [nM]
8 | > 1000 | > 50 | > 55 | > 50 | 18.2 | COc1ccc(C(O)CCN2CCc3cc(OC)c(OC)cc3C2)c(C)c1 (stereo not drawn) | > 100 | > 100 | – | –
9 | > 1000 | > 50 | > 71.9 | > 50 | 13.9 | COc1cc2c(cc1OC)CN(CCCn1cnc3cc(OC)c(OC)cc3c1=O)CC2 | > 100 | > 100 | – | –
10 | > 1000 | > 50 | > 192 | > 50 | 5.2 | COc1ccc(C(O)CCCCN2CCc3cc(OC)c(OC)cc3C2)c(C)c1 (stereo not drawn) | 14900 | 12500 | – | –
11 | > 1000 | > 50 | > 33 | > 50 | 30.2 | COc1ccc(C(O)CCN2CCc3cc(OC)c(OC)cc3C2)c(OC)c1 (stereo not drawn) | 26100 | 45900 | – | –
